Screening data from PubChem.
Most compounds without a hit are left out; they make up all but 3.9% or so of the library.
SR-BI DiI-HDL act – enhances SR-BI lipid uptake from DiI-HDL; CHO ldlA[mSR-BI] cells, DiI-HDL uptake fluorescence, 3 h; 100 = double the neutral-control signal; activation, % at 12.5 µM; 320,000 compounds, 0.096% hits;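 active means mean replicate activation of at least 60% and every replicate at or above 60%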
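Assay system: CHO ldlA[mSR-BI] cells, LDL receptor-null, SR-BI overexpressing; medium: Ham's F12 with 0.5% BSA, HEPES 25 mM, pH 7.4; also added: DiI-HDL 10 µg/mL; timing: 3 h uptake period with compound, 37 °C; signal: DiI fluorescence, bottom read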
HIF act – HIF pathway transcriptional activation. U2OS HRE-luciferase reporter, luminescence; normalized: DMSO 0%, desferrioxamine 100%. activation, % at 7.5 µM (by protocol). 300,000 compounds, 0.32% hits. AID 1910;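 active means mean activation of at least 10% of the iron chelator positive control signal, with at least half of replicates also reaching 10%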
GAA850 FXN act – frataxin GAA850 promoter activation. HEK293 lucGAA850 FXN promoter luciferase reporter, 24 h; percent of 10 µM SAHA response. activation, % at 6 µM. 360,000 compounds, 0.56% hits;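 active means activation above the average of all compounds screened plus 3 SD, cutoff fixed separately per campaign, cut at about 7.5% in these data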
SR-BI DiI inh – inhibitors of mouse SR-BI mediated HDL lipid uptake; ldlA[mSR-BI] CHO cells, DiI-HDL uptake fluorescence, 3 h; Q61009; 320,000 compounds, 0.96% hits; inhibition, % at 12.5 µM;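 active means mean replicate inhibition of at least 70% and a set share of replicates each scoring 70 or more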
ABCB6 inh 2 – human ABCB6 transporter inhibition; Q9NP58; K562-ABCB6 porphyrin accumulation, flow cytometry, 1 h; active compounds read low; fluorescence ratio to DMSO, % at 10 µM; 360,000 compounds, 0.19% hits;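 active means fluorescence ratio to DMSO below 75%, the collection mean minus 3 SD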;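 further: signal is porphyrin accumulated inside mitochondria; lower ratio means ABCB6 inhibition with less porphyrin fluorescence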
Target sequence (Q9NP58 whole entry, looked up): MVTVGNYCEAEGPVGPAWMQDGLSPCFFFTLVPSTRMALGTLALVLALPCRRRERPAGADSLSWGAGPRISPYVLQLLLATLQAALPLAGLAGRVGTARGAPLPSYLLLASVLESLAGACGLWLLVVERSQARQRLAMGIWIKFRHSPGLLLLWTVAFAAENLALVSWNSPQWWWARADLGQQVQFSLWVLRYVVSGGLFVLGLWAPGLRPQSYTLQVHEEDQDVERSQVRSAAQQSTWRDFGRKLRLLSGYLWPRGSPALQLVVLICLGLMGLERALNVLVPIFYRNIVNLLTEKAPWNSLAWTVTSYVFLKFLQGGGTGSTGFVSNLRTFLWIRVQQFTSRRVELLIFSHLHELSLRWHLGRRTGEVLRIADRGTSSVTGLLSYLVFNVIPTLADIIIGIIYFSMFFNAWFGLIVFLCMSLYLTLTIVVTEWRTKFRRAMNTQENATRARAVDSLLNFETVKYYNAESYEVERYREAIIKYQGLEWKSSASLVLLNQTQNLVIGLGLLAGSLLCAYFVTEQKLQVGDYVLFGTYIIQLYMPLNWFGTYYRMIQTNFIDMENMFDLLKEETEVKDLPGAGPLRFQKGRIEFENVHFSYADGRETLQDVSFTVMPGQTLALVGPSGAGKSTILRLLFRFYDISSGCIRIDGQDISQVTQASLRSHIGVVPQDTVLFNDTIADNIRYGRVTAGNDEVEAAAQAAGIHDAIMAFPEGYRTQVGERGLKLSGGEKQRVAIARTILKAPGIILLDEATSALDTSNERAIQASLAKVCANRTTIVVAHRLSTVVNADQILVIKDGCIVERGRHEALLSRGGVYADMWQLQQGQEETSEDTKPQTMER
AHR act – human AHR activation; P35869; AHR-responsive luciferase reporter cells, luminescence; activation, % at 5 µM; 320,000 compounds, 2.5% hits; AID 2796; in the data active means activation above about 47%
A number is an active result; - = inactive; . = not tested or not shown.

SMILES	SR-BI DiI-HDL act	HIF act	GAA850 FXN act	SR-BI DiI inh	ABCB6 inh 2	AHR act
C/C(Cc1ccccc1)=N\NC(=O)CNC(=O)c1cccc(Cl)c1	-	-	-	-	-	-
O=C(Nc1cc(SCCO)cc([N+](=O)[O-])c1)c1ccc(Br)o1	.	-	-	.	-	51.9
COc1cc(C(=O)NCC2CCCO2)ccc1OCc1ccc(Cl)cc1Cl (centres undefined)	-	-	-	78.8	-	-
O=C(N/N=C/c1cccc(O)c1)c1cc(-c2ccccc2)nc2ccccc12	-	-	-	-	-	-
CC(C)(C)C(=O)[C@@H]1[C@@H]2C(=O)N(C3CCCCC3)C(=O)[C@@H]2[C@H]2c3ccccc3C=CN12	-	.	-	-	-	93
COc1cc(/C=N/NC(=S)Nc2cccnc2)cc(OC)c1OC	-	-	-	-	-	61.5
CCN(CCCNC(=O)CCc1nc(-c2ccc(OC)cc2)no1)c1cccc(C)c1	-	143.3	-	-	-	-
O=C(Cc1nnc(NC(=O)Nc2ccccc2)s1)Nc1ccccc1	.	-	-	.	-	-
Cc1ccc2[nH]c(CNC(=O)c3ccc(F)cc3)cc2c1	-	-	-	-	-	65.5
CC(C)NC(=S)N/N=C/c1c[nH]c2ccccc12	-	-	-	-	-	128.6
O=[N+]([O-])c1ccc2nc(-c3ccccc3)n(OCc3ccc(Cl)cc3)c2c1	-	-	-	77.6	-	-
O=C(CSc1nn(-c2ccc(F)cc2)c(=S)s1)N1CCN(C(=O)c2ccco2)CC1	-	.	-	-	-	-
C#CCOCCOCCOCCNc1nc(N2CCN(C(=O)CCCCCCCCCCNC(=O)[C@H](CCCCN)n3cc(CCCC(=O)O)nn3)CC2)nc(N2CCN(C(=O)CCCCCCCCCCNC(=O)[C@H](CCCN=C(N)N)n3cc(C[C@@H](C)CC)nn3)CC2)n1	-	-	-	80	-	-
Cc1cc(C)nc(NN=CC2=C(N3CCOCC3)/C(=C/c3ccc(Cl)cc3)CC2)n1	-	.	-	76	-	.
O=C(NN=Cc1cc([N+](=O)[O-])ccc1O)c1cccc2ccccc12	-	.	-	134	-	.
Clc1ccccc1OCc1nc(-c2ccc(Br)o2)no1	-	-	-	-	-	61
O=c1c2ccccc2nnn1CSc1ccccc1	-	-	-	-	-	60.4
COc1ccccc1/C=N/NC(=S)Nc1cccnc1	-	-	-	-	-	59.0
COc1ccc(S(=O)(=O)N2CCCOC2CNC(=O)C(=O)NCCCn2ccnc2)cc1OC (centres undefined)	70.5	-	-	-	-	-
Cc1cc(C)nc(SCC(=O)OC(C)C(=O)Nc2ccccc2)n1 (centres undefined)	62	-	-	-	-	-
COc1ccc(-n2c(SCC(=O)N(C)c3ccccc3)nc3c([nH]c4ccccc43)c2=O)cc1OC	-	-	-	-	-	-
COc1ccccc1/C=N/NC(=O)c1[nH]c(C)c(C(=O)N/N=C/c2ccccc2OC)c1C	-	-	-	83	-	-
CCOC(=O)c1[nH]c2ccccc2c1NC(=O)NC(C)C	-	-	-	-	-	-
C=CCn1c(=O)n2ncnc2c2c3c(sc21)CCCC3	-	-	-	-	-	-
CC1(C(=O)Nc2ccc(Cl)c(Cl)c2)CCN1C(=O)CC(c1ccccc1)c1ccccc1 (centres undefined)	.	.	-	.	-	.
SMILES	SR-BI DiI-HDL act	HIF act	GAA850 FXN act	SR-BI DiI inh	ABCB6 inh 2	AHR act
O=S(=O)(Nc1ncccn1)c1ccc(NC(=S)Nc2ccc(Cl)cc2)cc1	.	-	-	.	-	-
COc1ccccc1N1CCN(Cc2cc(Br)c(O)c3ncccc23)CC1	-	12.5	-	-	-	-
Nc1scc2c(C(=O)O)nn(-c3ccccc3)c(=O)c12	-	.	-	-	-	-
C=CCOc1c(Br)cc(CNc2ccc(NC(=O)C(C)C)cc2)cc1OCC	-	-	-	-	-	-
COc1cccc(C(=O)COc2ccccc2-c2ccccc2)c1	-	-	-	-	-	-
CC(=O)N=C1SC2CS(=O)(=O)CC2N1c1ccc(-c2nc3ccc(C)cc3s2)cc1 (centres undefined)	.	-	.	.	.	-
COc1cccc2cc(C(=O)Nc3cc(Cl)ccc3N3CCOCC3)c(=O)oc12	-	-	-	-	-	-
O=C(N/N=C/c1cn[nH]c1-c1ccc(Cl)cc1)c1ccc([N+](=O)[O-])cc1	-	-	-	94.6	-	-
Cc1ccc(S(=O)(=O)N2CCN(C(=O)COC(=O)CCOc3ccccc3C)CC2)cc1	-	-	-	-	-	-
CCCC1Cc2c(sc(NC(=S)NC(=O)c3ccccc3)c2C#N)CO1 (centres undefined)	.	-	.	.	.	-
CCCCC(=O)NC(=S)Nc1cc(C(=O)O)ccc1Cl	-	-	-	-	-	-
CCOc1ccc(C2=CSC3=NCCN23)cc1	-	-	-	-	-	-
CCOc1ccc(NC(=O)NNC(=O)c2ccc3ccccc3c2O)cc1	-	-	-	-	-	-
COc1cc(-c2c(C#N)c(N)nc3c2CCCC3)cc(OC)c1OC	-	-	-	-	-	-
Clc1ccc2nc(CSc3nnc(-c4c[nH]c5ccccc45)o3)cn2c1	.	.	-	.	-	.
Cc1cc(NC(=O)CSc2nc3c(c(=O)n2-c2ccc(Cl)cc2)SCC3)no1	-	45	-	-	-	-
O=C(N/N=C/c1cc([N+](=O)[O-])ccc1O)c1cc(-c2ccccc2)nc2ccccc12	-	20	-	129	-	-
COC(=O)C1=C(C)N(CCc2ccc(OC)cc2)C(=O)C1	-	-	-	-	-	-
Clc1cccc(CSc2nnc(-c3c[nH]c4ccccc34)o2)c1	-	-	-	-	-	52
CC1(c2nnc(Cc3ccccc3)o2)CC(c2ccc(C#N)cc2)=NO1 (centres undefined)	-	-	-	-	-	-
COc1ccc(NC(=O)Cc2csc(NC(=O)Nc3ccccc3OC)n2)c(OC)c1	-	-	-	-	-	-
COc1ccc(-c2nc(NC(=O)Cn3c(=O)oc4ccccc43)sc2C)cc1	-	-	-	-	-	70
COC(=O)c1cccnc1-n1c(=O)c2cccnc2n(Cc2ccc([N+](=O)[O-])cc2)c1=O	.	-	-	.	-	-
COc1ccc(NC(=O)c2ccc(-c3ccccc3)cc2)cc1NS(=O)(=O)c1ccc(F)cc1	-	-	-	-	-	-
CCC(=O)N1CCN(c2ccccc2NC(=O)COc2ccccc2Cl)CC1	-	-	-	-	-	68
CS(=O)(=O)Nc1cccc2cccnc12	-	.	-	-	-	-
O=C(Nc1ccc2nc(SCc3ccc(Cl)cc3)sc2c1)c1ccccc1C(=O)N1CCOCC1	-	-	-	-	-	-
COc1ccc(OC)c(NC(=O)Nc2c(O)ccc3ccccc23)c1	-	-	-	-	-	63
O=C(c1ccc(OC2CCN(Cc3ccc(F)cc3)CC2)cc1)N1CCCC1	-	53	-	-	-	-
